# Data from ChEMBL document CHEMBL3421610, “Antimalarial activity of 4-amidinoquinoline and 10-amidinobenzonaphthyridine derivatives” (J Med Chem, 2015).
# Calls of active or inactive are those of the source. The rule behind the calls is not given here.
# Biological target: hERG (KCNH2) (Homo sapiens, UniProt Q12809)
# Assay: Inhibition of human ERG expressed in CHL cells assessed as tail current at 10 uM after 7 mins by patch clamp assay relative to control
# Format: cell-based
# Conditions: CHL cells expressing human ERG
# Sequence of hERG (KCNH2) (Q12809 whole entry): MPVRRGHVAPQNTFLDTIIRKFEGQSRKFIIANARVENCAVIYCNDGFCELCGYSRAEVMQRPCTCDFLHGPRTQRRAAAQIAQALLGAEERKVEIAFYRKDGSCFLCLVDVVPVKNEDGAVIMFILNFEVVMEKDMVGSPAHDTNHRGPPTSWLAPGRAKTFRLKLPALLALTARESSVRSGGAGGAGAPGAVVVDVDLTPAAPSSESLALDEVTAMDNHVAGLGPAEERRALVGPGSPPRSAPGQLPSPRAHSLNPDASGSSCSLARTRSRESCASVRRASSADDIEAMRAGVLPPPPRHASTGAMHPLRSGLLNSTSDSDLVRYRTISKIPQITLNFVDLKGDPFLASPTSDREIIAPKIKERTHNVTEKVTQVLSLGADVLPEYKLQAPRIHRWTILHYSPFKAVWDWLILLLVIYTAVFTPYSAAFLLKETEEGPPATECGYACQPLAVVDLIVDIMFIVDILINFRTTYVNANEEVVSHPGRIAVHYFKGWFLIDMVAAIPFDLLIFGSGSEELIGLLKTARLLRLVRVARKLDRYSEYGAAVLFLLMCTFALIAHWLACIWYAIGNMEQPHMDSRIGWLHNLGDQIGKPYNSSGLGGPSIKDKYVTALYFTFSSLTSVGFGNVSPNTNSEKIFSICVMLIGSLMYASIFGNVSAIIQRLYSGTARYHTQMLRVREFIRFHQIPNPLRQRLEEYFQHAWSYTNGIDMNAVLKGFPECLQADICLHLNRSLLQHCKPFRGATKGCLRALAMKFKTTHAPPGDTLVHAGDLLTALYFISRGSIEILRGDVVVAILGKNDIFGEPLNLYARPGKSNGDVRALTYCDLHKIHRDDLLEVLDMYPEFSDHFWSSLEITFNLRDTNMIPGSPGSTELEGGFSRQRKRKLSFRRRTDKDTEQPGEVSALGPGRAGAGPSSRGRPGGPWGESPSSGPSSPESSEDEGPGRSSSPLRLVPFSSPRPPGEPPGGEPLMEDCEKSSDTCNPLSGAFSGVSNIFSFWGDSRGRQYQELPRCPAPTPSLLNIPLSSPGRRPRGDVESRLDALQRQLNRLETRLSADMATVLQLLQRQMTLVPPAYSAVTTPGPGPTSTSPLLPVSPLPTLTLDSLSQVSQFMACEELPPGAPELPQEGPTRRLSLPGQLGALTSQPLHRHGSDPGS
row,SMILES,"inhibition at 7 min, 10 µM [%]"
1,COc1ccc2nc3cc(Cl)ccc3c(N/C(=N/CCCN(C)C)c3ccc(Cl)cc3)c2n1,77
2,CCN(CC)CC(C)(C)C/N=C(/Nc1c2ccc(Cl)cc2nc2ccc(OC)nc12)c1ccccc1,10
3,CN(C)CCCN/C(=N\c1ccnc2cc(Cl)ccc12)c1ccc(Cl)cc1,115
4,CCN(CC)CCC/N=C(\C)N(CCCN(CC)CC)c1c2ccc(Cl)cc2nc2ccc(OC)nc12,13.8

# System: not listed separately
# Assay: Mean residence time in ICR mouse at 80 mg/kg, po
# Format: ADME, organism-based
# Parameters: dose 80 mg/kg, route oral
# Conditions: in vivo
# Outline: (§1)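 Male 7-week-old ICR mice, 23–28 g, given a single intragastric dose of 80 mg/kg in DD water (100 µL/20 g). Three mice per time point; whole blood taken by cardiac puncture into lithium heparin tubes and spun to plasma. Parameters come from plasma concentration–time curves of parent drug. t1/2 = ln2/kel from the log plot. AUC by linear trapezoidal rule, extrapolated to infinity; MRT = AUMC/AUC.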
row,SMILES,MRT [h]
1,CCN(CC)CCC/N=C(\C)N(CCCN(CC)CC)c1c2ccc(Cl)cc2nc2ccc(OC)nc12,22.1

# System: not listed separately
# Assay: Half life in human liver microsomes at 1 uM by LC/MS analysis
# Format: ADME
# Conditions: not given
# Outline: (§2)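 Compound at 1 µM final, diluted from […], with 0.5 mg/mL pooled human or mouse liver microsomes, NADP, MgCl2 and 0.1 M PBS pH 7.4. Reaction started with 1 U/mL G6PD and shaken at 37 °C. Aliquots quenched in cold acetonitrile at 0, 10, 20, 30 and 60 min and quantified by LC/MS. Half-life from log plot of total ion chromatogram area remaining.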
row,SMILES,half-life at 1 µM [h]
1,COc1ccc2nc3cc(Cl)ccc3c(N/C(=N/CCCN(C)C)c3ccc(Cl)cc3)c2n1,0.533
2,CCN(CC)CC(C)(C)C/N=C(/Nc1c2ccc(Cl)cc2nc2ccc(OC)nc12)c1ccccc1,> 1
3,CN(C)CCCN/C(=N\c1ccnc2cc(Cl)ccc12)c1ccc(Cl)cc1,0.8
4,CCN(CC)CCC/N=C(\C)N(CCCN(CC)CC)c1c2ccc(Cl)cc2nc2ccc(OC)nc12,> 1

# System: not listed separately
# Assay: Tmax in ICR mouse at 80 mg/kg, po
# Format: ADME, organism-based
# Parameters: dose 80 mg/kg, route oral
# Conditions: in vivo
# Outline: as §1
row,SMILES,Tmax [h]
1,CCN(CC)CCC/N=C(\C)N(CCCN(CC)CC)c1c2ccc(Cl)cc2nc2ccc(OC)nc12,2

# System: Plasmodium falciparum
# Assay: Antimalarial activity against chloroquine-resistant Plasmodium falciparum W2 assessed as growth inhibition after 18 hrs by [3H]-hypoxanthine uptake assay
# Format: functional, organism-based
# Conditions: not given
# Outline: (§3)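 P. falciparum clones D6, W2 and TM91C235; modified semiautomated microdilution. Compounds in DMSO, diluted in RPMI 1640 with 10% human plasma, tested over (1.56-100) x 10^-9 M; final DMSO 0.25-0.5%. Inoculum 0.5% parasitemia, 1% hematocrit. 24 h incubation, then [3H]-hypoxanthine added, further 18 h. Harvested and read by scintillation counting; IC50 by nonlinear regression.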
row,SMILES,IC50 [nM]
1,COc1ccc2nc3cc(Cl)ccc3c(N/C(=N/CCCN(C)C)c3ccc(Cl)cc3)c2n1,6.6
2,CCN(CC)CC(C)(C)C/N=C(/Nc1c2ccc(Cl)cc2nc2ccc(OC)nc12)c1ccccc1,61
3,CN(C)CCCN/C(=N\c1ccnc2cc(Cl)ccc12)c1ccc(Cl)cc1,2.9
4,CCN(CC)CCC/N=C(\C)N(CCCN(CC)CC)c1c2ccc(Cl)cc2nc2ccc(OC)nc12,9.5

# System: Mus musculus
# Assay: Toxicity in mouse infected with erythrocytic stage of chloroquine resistant Plasmodium berghei ANKA up to 160 mg/kg, po qd administered on day 3, 4 and 5 post infection measured over 30 days
# Format: organism-based, Erythrocyte
# Parameters: dose 160 mg/kg, route oral
# Conditions: in vivo, 720 h
# Outline: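 Male mice of 16-20 g infected intraperitoneally with CQ-resistant P. berghei ANKA (5 x 10^6 infected erythrocytes). Oral dosing once daily on days 3-5, five mice per group. Animals followed for 30 days by blood films; mice losing >20% body weight sacrificed.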
row,SMILES,Activity
1,COc1ccc2nc3cc(Cl)ccc3c(N/C(=N/CCCN(C)C)c3ccc(Cl)cc3)c2n1,Non-toxic
2,CCN(CC)CC(C)(C)C/N=C(/Nc1c2ccc(Cl)cc2nc2ccc(OC)nc12)c1ccccc1,Non-toxic
3,CCN(CC)CCC/N=C(\C)N(CCCN(CC)CC)c1c2ccc(Cl)cc2nc2ccc(OC)nc12,Non-toxic

# System: Plasmodium falciparum
# Assay: Antimalarial activity against chloroquine-sensitive Plasmodium falciparum D6 assessed as growth inhibition after 18 hrs by [3H]-hypoxanthine uptake assay
# Format: functional, organism-based
# Conditions: not given
# Outline: as §3
row,SMILES,IC50 [nM]
1,COc1ccc2nc3cc(Cl)ccc3c(N/C(=N/CCCN(C)C)c3ccc(Cl)cc3)c2n1,2.8
2,CCN(CC)CC(C)(C)C/N=C(/Nc1c2ccc(Cl)cc2nc2ccc(OC)nc12)c1ccccc1,21.8
3,CN(C)CCCN/C(=N\c1ccnc2cc(Cl)ccc12)c1ccc(Cl)cc1,2
4,CCN(CC)CCC/N=C(\C)N(CCCN(CC)CC)c1c2ccc(Cl)cc2nc2ccc(OC)nc12,1.3

# System: HepG2
# Assay: Cytotoxicity against human HepG2 cells after 48 hrs by MTT assay
# Format: cell-based
# Conditions: HepG2, 48 h
# Outline: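 HepG2 cells in supplemented MEM, plated at 9570 cells/well in 384-well format and incubated overnight at 37 °C, 5% CO2. Twelve duplicate 1.6-fold dilutions, 57–10,000 ng/ml, incubated 48 h. MTT added for 1 h at room temperature in the dark, formazan dissolved in acidified isopropanol, absorbance read. IC50 by sigmoidal variable-slope nonlinear regression; tryptanthrin control.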
row,SMILES,IC50 [µg/mL]
1,COc1ccc2nc3cc(Cl)ccc3c(N/C(=N/CCCN(C)C)c3ccc(Cl)cc3)c2n1,2.51
2,CCN(CC)CC(C)(C)C/N=C(/Nc1c2ccc(Cl)cc2nc2ccc(OC)nc12)c1ccccc1,> 24.2
3,CN(C)CCCN/C(=N\c1ccnc2cc(Cl)ccc12)c1ccc(Cl)cc1,1.93
4,CCN(CC)CCC/N=C(\C)N(CCCN(CC)CC)c1c2ccc(Cl)cc2nc2ccc(OC)nc12,3.04

# System: not listed separately
# Assay: Apparent volume of distribution during terminal phase in ICR mouse at 80 mg/kg, po
# Format: ADME, organism-based
# Parameters: dose 80 mg/kg, route oral
# Conditions: in vivo, read-out: Vz/F
row,SMILES,Vd/F [L/kg]
1,CCN(CC)CCC/N=C(\C)N(CCCN(CC)CC)c1c2ccc(Cl)cc2nc2ccc(OC)nc12,610

# System: Plasmodium berghei
# Assay: Antimalarial activity against erythrocytic stage of chloroquine resistant Plasmodium berghei ANKA infected in mouse assessed as cure rate at 120 mg/kg, po qd administered on day 3, 4 and 5 post infection measured 3 times per week for 30 days, starting from day 3 by Thompson test
# Format: functional, organism-based
# Parameters: dose 120 mg/kg
# Conditions: not given
# Outline: (§4)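 Male mice of 16-20 g inoculated intraperitoneally with 5 x 10^6 erythrocytes infected with CQ-resistant P. berghei ANKA. Drug given orally as a suspension once daily on days 3, 4 and 5 post-infection, five mice per dose. Blood films from day 3, three times weekly for 30 days. Cure means parasite-negative on day 30 or surviving 30 days. Mice losing >20% body weight sacrificed.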
row,SMILES,Activity
1,CCN(CC)CCC/N=C(\C)N(CCCN(CC)CC)c1c2ccc(Cl)cc2nc2ccc(OC)nc12,Active

# System: Plasmodium berghei
# Assay: Antimalarial activity against erythrocytic stage of chloroquine resistant Plasmodium berghei ANKA infected in mouse assessed as cure rate at 60 mg/kg, po qd administered on day 3, 4 and 5 post infection measured 3 times per week for 30 days, starting from day 3 by Thompson test
# Format: functional, organism-based
# Parameters: dose 60 mg/kg
# Conditions: not given
# Outline: as §4
row,SMILES,Activity
1,COc1ccc2nc3cc(Cl)ccc3c(N/C(=N/CCCN(C)C)c3ccc(Cl)cc3)c2n1,Active
2,CCN(CC)CC(C)(C)C/N=C(/Nc1c2ccc(Cl)cc2nc2ccc(OC)nc12)c1ccccc1,Active
3,CCN(CC)CCC/N=C(\C)N(CCCN(CC)CC)c1c2ccc(Cl)cc2nc2ccc(OC)nc12,Active

# System: Salmonella typhi
# Assay: Mutagenicity in Salmonella typhi by Ames test
# Format: toxicity, organism-based
# Conditions: salmonella enterica subsp. enterica […]
row,SMILES,Activity
1,COc1ccc2nc3cc(Cl)ccc3c(N/C(=N/CCCN(C)C)c3ccc(Cl)cc3)c2n1,Non-toxic
2,CN(C)CCCN/C(=N\c1ccnc2cc(Cl)ccc12)c1ccc(Cl)cc1,Non-toxic
3,CCN(CC)CCC/N=C(\C)N(CCCN(CC)CC)c1c2ccc(Cl)cc2nc2ccc(OC)nc12,Non-toxic

# System: Plasmodium falciparum
# Assay: Antimalarial activity against chloroquine-resistant Plasmodium falciparum C235 assessed as growth inhibition after 18 hrs by [3H]-hypoxanthine uptake assay
# Format: functional, organism-based
# Conditions: not given
# Outline: as §3
row,SMILES,IC50 [nM]
1,COc1ccc2nc3cc(Cl)ccc3c(N/C(=N/CCCN(C)C)c3ccc(Cl)cc3)c2n1,4.3
2,CCN(CC)CC(C)(C)C/N=C(/Nc1c2ccc(Cl)cc2nc2ccc(OC)nc12)c1ccccc1,29.7
3,CN(C)CCCN/C(=N\c1ccnc2cc(Cl)ccc12)c1ccc(Cl)cc1,1.1
4,CCN(CC)CCC/N=C(\C)N(CCCN(CC)CC)c1c2ccc(Cl)cc2nc2ccc(OC)nc12,5.1

# System: Plasmodium berghei
# Assay: Antimalarial activity against erythrocytic stage of chloroquine resistant Plasmodium berghei ANKA infected in mouse assessed as cure rate at 15 mg/kg, po qd administered on day 3, 4 and 5 post infection measured 3 times per week for 30 days, starting from day 3 by Thompson test
# Format: functional, organism-based
# Parameters: dose 15 mg/kg
# Conditions: not given
# Outline: as §4
row,SMILES,Activity
1,COc1ccc2nc3cc(Cl)ccc3c(N/C(=N/CCCN(C)C)c3ccc(Cl)cc3)c2n1,Active
2,CCN(CC)CC(C)(C)C/N=C(/Nc1c2ccc(Cl)cc2nc2ccc(OC)nc12)c1ccccc1,Active

# System: not listed separately
# Assay: AUCinfinity in ICR mouse at 80 mg/kg, po
# Format: ADME, organism-based
# Parameters: time infinity, dose 80 mg/kg, route oral
# Conditions: plasma
# Outline: as §1
row,SMILES,AUC(0-inf) [ng·h/mL]
1,CCN(CC)CCC/N=C(\C)N(CCCN(CC)CC)c1c2ccc(Cl)cc2nc2ccc(OC)nc12,8950

# System: not listed separately
# Assay: Cmax in ICR mouse at 80 mg/kg, po
# Format: ADME, organism-based
# Parameters: dose 80 mg/kg, route oral
# Conditions: in vivo
# Outline: as §1
row,SMILES,Cmax [ng/mL]
1,CCN(CC)CCC/N=C(\C)N(CCCN(CC)CC)c1c2ccc(Cl)cc2nc2ccc(OC)nc12,222

# System: not listed separately
# Assay: Apparent oral clearance in ICR mouse at 80 mg/kg
# Format: ADME, organism-based
# Parameters: dose 80 mg/kg, route oral
# Conditions: in vivo
row,SMILES,CL/F [mL/min/kg]
1,CCN(CC)CCC/N=C(\C)N(CCCN(CC)CC)c1c2ccc(Cl)cc2nc2ccc(OC)nc12,150

# System: not listed separately
# Assay: AUClast in ICR mouse at 80 mg/kg, po
# Format: ADME, organism-based
# Parameters: time 0 - last, dose 80 mg/kg, route oral
# Conditions: plasma
row,SMILES,AUC(0-t) [ng·h/mL]
1,CCN(CC)CCC/N=C(\C)N(CCCN(CC)CC)c1c2ccc(Cl)cc2nc2ccc(OC)nc12,4930

# System: not listed separately
# Assay: Elimination half life in ICR mouse at 80 mg/kg, po
# Format: ADME, organism-based
# Parameters: dose 80 mg/kg, route oral
# Conditions: in vivo, read-out: beta t1/2 (converted)
# Outline: as §1
row,SMILES,half-life [h]
1,CCN(CC)CCC/N=C(\C)N(CCCN(CC)CC)c1c2ccc(Cl)cc2nc2ccc(OC)nc12,47.5

# System: not listed separately
# Assay: Half life in mouse liver microsomes at 1 uM by LC/MS analysis
# Format: ADME
# Conditions: not given
# Outline: as §2
row,SMILES,half-life at 1 µM [h]
1,COc1ccc2nc3cc(Cl)ccc3c(N/C(=N/CCCN(C)C)c3ccc(Cl)cc3)c2n1,> 1
2,CCN(CC)CC(C)(C)C/N=C(/Nc1c2ccc(Cl)cc2nc2ccc(OC)nc12)c1ccccc1,> 1
3,CN(C)CCCN/C(=N\c1ccnc2cc(Cl)ccc12)c1ccc(Cl)cc1,0.583
4,CCN(CC)CCC/N=C(\C)N(CCCN(CC)CC)c1c2ccc(Cl)cc2nc2ccc(OC)nc12,> 1
